Several values for one entry are separate records, joined by “and”; a condition that tells them apart may be missing. Identical values can stand only once. Entries after “also recorded” stand apart in the source; their conditions may differ. Like-named read-outs stand apart in the source and are kept apart here.
How the values were obtained:
TCR = assay: Surface plasmon resonance: TCR binding to mCD1d-glycolipid complexes; design: species or system mouse; settings: for Kd: SPR, TCR towards glycolipid presented by mCD1d, 25°C, Langmuir 1:1 model
Outline: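 Biotinylated birA-tagged mouse CD1d loaded overnight with 6-fold molar excess glycolipid (DMSO stock 1 mg/ml). 500–600 RU of complex captured on streptavidin chip. TCR injected at 0.0156–2 μM in 10 mM Hepes, 150 mM NaCl, 3 mM EDTA, pH 7.4, for 1.5–3 min. Dissociation 45 min at 25°C. Empty-CD1d reference subtracted, Langmuir 1:1 fit. Three runs, separate TCR preparations.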

iNKT cells [1] = type: in vivo, C57BL/6 mice; settings: for IFN-γ levels (Figure 2 panel b, IL-12 panel): at 16 hours
[2] = system: murine iNKT hybridoma N38-2C12 (Vα14Vβ8.2b); assay: In vitro stimulation of iNKT hybridoma 2C12 with glycolipid pulsed BMDCs; type: cell-based, mouse; settings: for IL-2 production (ELISA): BMDCs loaded 100 ng/ml for 20 h, co-culture with 2C12 for 16 hours
Outline: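 Hybridoma kept in cDMEM (DMEM, 10% FCS, glutamine, pen/strep, 2-mercaptoethanol). BMDCs grown 10 days with GM-CSF, pulsed 20 h with 100 ng/ml glycolipid. 5×10^4 hybridoma cells plus 10^5 BMDCs at 37°C. Secreted IL-2 by ELISA at 16 h (n=6). Intracellular IL-2 at 4 h. TCRβ by flow at 24 h with CD45.1 BMDCs, gated CD45.2+CD45.1−7AAD−.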

iNKT cells [3] = type: in vivo, C57BL/6 mice; settings: for serum IFN-γ levels / serum IL-12 levels: 16 hours after injection of 5 μg glycolipid (i.p.)
Outline: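 C57BL/6 mice aged 5–12 weeks received 5 μg glycolipid i.p. in PBS. Glycolipid solubilised in PBS or vehicle (sucrose/deoxycholate/Tween 20), heated 20 min at 80°C, sonicated 10 min. Serum cytokines measured 16 h after injection. Mean ± s.e.m. of at least sixteen mice, pooled from two independent experiments.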

B16 melanoma cells = assay: B16 melanoma lung metastasis model; type: in vivo, mice; settings: 10 000 BMDCs loaded with glycolipid
Outline: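 C57BL/6 mice aged 5–12 weeks. B16 cells grown in advanced RPMI with 10% FCS, glutamine and pen/strep, lifted with cell dissociation buffer and washed twice. 2x10^5 or 4x10^5 cells were injected i.v. into the tail vein within 30 min of harvest. Glycolipid-pulsed BMDCs given i.v. (6x10^4 or 1x10^4). Mice killed at day 14 and lungs removed for scoring.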

human iNKT cells = type: cell-based
Outline: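 Sorted, expanded iNKT cells from healthy adult donors. Autologous PBMCs isolated by density centrifugation, incubated overnight with glycolipid (100 ng/ml), washed and irradiated (40 Gy). 5x10^4 iNKT cells cultured with 10^5 PBMCs in RPMI 1640 plus 10% human AB serum, pyruvate, non-essential amino acids and pen/strep. Supernatant cytokines at 24 h by cytometric bead array. Data pooled from two experiments, two donors.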

[4] = system: spleen DCs (CD11c CD11b double positive); assay: Co-stimulatory marker expression on spleen DCs; type: in vivo, mouse
CD1d [5] = assay: Cellular assay of stability of the glycolipid-CD1d complex; type: cell-based, mouse; settings: BMDCs loaded 100 ng/mL 20 hours, wash-off 4h to 48h
Outline: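 BMDCs grown 10 days with GM-CSF, then pulsed 20 h with 100 ng/mL glycolipid and washed. Cells were held in medium for 4–48 h, and released glycolipid was washed off. They were then co-cultured with 2C12 hybridoma (5×10^4 hybridoma:10^5 BMDCs, cDMEM, 37°C). IL-2 in the medium, normalised to the 4 h point, indicates remaining loaded CD1d. Mean ± s.e.m., n=6.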

CD1d [6] = settings: compared with CD1d-α-GalCer complexes; cited from earlier work
[7] = 600 000 glycolipid-pulsed BMDCs, at 16 and 24 hours
[8] = 600 000 glycolipid-pulsed BMDCs
[9] = 10 000 pulsed BMDCs, 16 hours, compared to NU-α-GalCer and α-GalCer
[10] = 100 ng/ml loading, 24hrs, compared to α-GalCer

Row | SMILES | Kd (TCR) | serum IFN-γ levels (iNKT cells [1]; [7]) | IFN-γ levels (Figure 2 panel b, IL-12 panel) (iNKT cells [1]; [8]) | IL-2 production (ELISA) [2] | serum IFN-γ levels (iNKT cells [3]) | lung nodules / anti-metastatic activity (B16 melanoma cells) | serum IL-12 levels (iNKT cells [3]) | other results
1 | CCCCCCCCCCCCCCCCCCCCCCCCCC(=O)N[C@@H](CO[C@H]1O[C@H](COC(=O)Nc2ccc(Cl)cc2)[C@H](O)[C@H](O)[C@H]1O)[C@H](O)[C@H](O)CCCCCCCCCCCCCC [4ClPhC-α-GalCer, α-GalCer-6″-(4-chlorophenyl)carbamate] | 49.3 ± 0.3 nM | significantly higher compared to NU-α-GalCer | significantly higher compared to α-GalCer | significantly differ from α-GalCer | – | – | – | reduced binding affinity (TCR; 49 nM vs. 25 nM): 2 fold
2 | CCCCCCCCCCCCCCCCCCCCCCCCCC(=O)N[C@@H](CO[C@H]1O[C@H](COC(=O)Nc2cccc3ccccc23)[C@H](O)[C@H](O)[C@H]1O)[C@H](O)[C@H](O)CCCCCCCCCCCCCC [NC-α-GalCer, α-GalCer-6″-(1-naphthyl)carbamate] | 37 nM and 37.1 nM | – | – | significantly differ from α-GalCer | – | – | – | –
3 | CCCCCCCCCCCCCCCCCCCCCCCCCC(=O)N[C@@H](CO[C@H]1O[C@H](CNC(=O)Nc2cccc3ccccc23)[C@H](O)[C@H](O)[C@H]1O)[C@H](O)[C@H](O)CCCCCCCCCCCCCC [NU-α-GalCer, α-GalCer-6″-(1-naphthyl)urea] | – | significantly higher compared to α-GalCer | significantly higher compared to α-GalCer | higher IL-2 levels; also recorded: significantly differ from α-GalCer | significantly lower; also recorded: comparable or slightly lower | significantly stronger compared to α-GalCer | – | –
4 | CCCCCCCCCCCCCCCCCCCCCCCCCC(=O)N[C@@H](CO[C@H]1O[C@H](COC(=O)Nc2ccncc2)[C@H](O)[C@H](O)[C@H]1O)[C@H](O)[C@H](O)CCCCCCCCCCCCCC [PyrC-α-GalCer, α-GalCer-6″-(pyridin-4-yl)carbamate] | 25 ± 3 nM | significantly higher compared to NU-α-GalCer | – | significantly differ from α-GalCer | – | superior in preventing tumor metastasis; also recorded: reduce the amount of noduli even significantly better | significantly higher IL-12 levels than NU-α-GalCer | increase of IL-12 levels (iNKT cells [3]; PyrC-α-GalCer administration, mode and comparator not stated at place): 10 fold; serum IFN-γ levels (iNKT cells [1]; [9]): significantly higher; serum IL-12 levels (iNKT cells [1]; [9]): significantly higher; serum IL-12 levels (iNKT cells [1]; [7]): even after 24 hours markedly higher than for NU-α-GalCer; also recorded: significantly higher compared to NU-α-GalCer; course of IFN-γ level over time (iNKT cells [1]; glycolipid pulsed BMDCs, in contrast to 4ClPhC-α-GalCer and NU-α-GalCer): increased up to 24 hours after injection; IFN-γ production (human iNKT cells; [10]): slightly elevated; IL-4 production (human iNKT cells; [10]): less production; IL-12 production (human iNKT cells; [10]): slightly elevated; IL-13 production (human iNKT cells; [10]): less production; Th1-biased cytokine secretion (human iNKT cells; purified human iNKT cells, more IFN-γ and IL-12 and less IL-4 and IL-13 compared to α-GalCer): able to induce Th1-biased cytokine secretion; CD40 and OX40L expression ([4]; spleen DCs): induces early CD40 and OX40L upregulation
5 | CCCCCCCCCCCCCCCCCCCCCCCCCC(=O)NC(CC1OC(CO)C(O)C(O)C1O)C(O)C(O)CCCCCCCCCCCCCC (stereo not drawn) [α-C-GalCer] | – | – | – | higher IL-2 levels | – | – | – | TCRβ expression ([2]; 2C12, 24 hours after coculture with glycolipid-pulsed CD45.1 BMDCs): clear TCRb downregulation; stability of glycolipid-CD1d complex (IL-2 normalized to 4 hours after wash off) (CD1d [5]): much slower decay compared to α-GalCer; half-life in vivo of complex with CD1d (CD1d [6]): much longer half-life in vivo
6 | CCCCCCCCCCCCCCCCCCCCCCCCCC(=O)N[C@@H](CO[C@H]1O[C@H](CO)[C@H](O)[C@H](O)[C@H]1O)[C@H](O)[C@H](O)CCCCCCCCCCCCCC [α-GalCer, alpha galactosyl ceramide, reference compound] | 26 nM and 26.4 nM | – | – | – | significantly lower | – | significantly lower | CD80 and CD86 expression ([4]; dendritic cell surface): induced upregulation of both CD80 and CD86

Reference: PMC3817951 (Journal of immunology (Baltimore, Md. : 1950), 2013)
